The values below come from ChEMBL document CHEMBL3286255, “Rational design and synthesis of novel thiazolidin-4-ones as non-nucleoside HIV-1 reverse transcriptase inhibitors” (Bioorg Med Chem, 2014).

The test system of data set [1] is Human immunodeficiency virus. In words: Inhibition of HIV reverse transcriptase at 100 ug/ml after 1 hr by ELISA relative to control. The procedure, abridged: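 Kit ELISA for HIV RT. Template/primer, biotin- and DIG-labelled dNTPs and RT enzyme in lysis buffer incubated 1 h at 37 °C. Product captured on streptavidin, detected with anti-DIG-peroxidase and ABTS substrate, and read at 405 nm. Percent inhibition calculated against a no-inhibitor sample.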
(In general: ELISA stands for enzyme-linked immunosorbent assay.)

In data set [2] the test system is Human immunodeficiency virus 1. Nature of the data set: Antiviral activity against X4 tropic Human immunodeficiency virus 1 UG070 subtype D infected in human TZM-bl cells assessed as reduction in virus-induced cytopathic effect after 48 hrs by luminescence assay. In kind it is functional, organism-based. The note with it: Human immunodeficiency virus 1, UG070 subtype D, TZM-bl, 48 h; read-out: EC50. The procedure, abridged: (§1)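 TZM-bl cells (HeLa-derived; CD4, CXCR4, CCR5; LTR-driven luciferase) seeded 1×10^4/well, left overnight at 37 °C, 5% CO2, then infected with 400 TCID50 virus for 2 h. Serial compound dilutions added in duplicate, only at levels giving >50% viability. […] Mean of two independent assays; nevirapine as positive control.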
(In general: Protection from cytopathic effect is a common read-out in antiviral testing.)

Data set [3] concerns Human immunodeficiency virus 1. In words: Antiviral activity against R5 tropic Human immunodeficiency virus 1 VB59 subtype C infected in human TZM-bl cells assessed as reduction in virus-induced cytopathic effect after 48 hrs by luminescence assay. As to conditions: Human immunodeficiency virus 1, VB59 subtype C, TZM-bl, 48 h; read-out: EC50; call rule not given here. It counts as functional, organism-based. Summed up:
as §1

Data set [4] is described as follows: Selectivity index, ratio of CC50 for human TZM-bl cells to EC50 for X4 tropic Human immunodeficiency virus 1 UG070 subtype D. In kind it is toxicity, cell-based. The note with it: read-out: Ratio CC50/EC50.
A short description of data set [5]: Selectivity index, ratio of CC50 for human TZM-bl cells to EC50 for R5 tropic Human immunodeficiency virus 1 VB59 subtype C. It counts as toxicity, cell-based. The note with it: read-out: Ratio CC50/EC50.
In data set [6] the test system is Human immunodeficiency virus 1. In words: Antiviral activity against X4 tropic Human immunodeficiency virus 1 3B subtype B infected in human TZM-bl cells assessed as reduction in virus-induced cytopathic effect after 48 hrs by luminescence assay. It counts as functional, organism-based. As to conditions: Human immunodeficiency virus 1, 3B subtype B, TZM-bl, 48 h; read-out: EC50. The procedure, abridged: as §1

The test system of data set [7] is Human immunodeficiency virus 1. Nature of the data set: Antiviral activity against R5 tropic Human immunodeficiency virus 1 ADA5 subtype B infected in human TZM-bl cells assessed as reduction in virus-induced cytopathic effect after 48 hrs by luminescence assay. It counts as functional, organism-based. The procedure, abridged:
as §1

A short description of data set [8]: Cytotoxicity against human TZM-bl cells after 48 hrs by MTT assay. In kind it is cell-based. The procedure, abridged: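 TZM-bl cells seeded 1×10^4/well and left overnight at 37 °C, 5% CO2. Medium then replaced with a two-fold dilution series of compound in quadruplicate. […] Mean of three independent assays.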
In general terms: Formazan colour is commonly taken as a measure of viable cells.

The nature of data set [9]: Selectivity index, ratio of CC50 for human TZM-bl cells to EC50 for X4 tropic Human immunodeficiency virus 1 3B subtype B. It counts as toxicity, cell-based. The note with it: read-out: Ratio CC50/EC50.
The nature of data set [10]: Selectivity index, ratio of CC50 for human TZM-bl cells to EC50 for R5 tropic Human immunodeficiency virus 1 ADA5 subtype B. It counts as toxicity, cell-based. The note with it: read-out: Ratio CC50/EC50.
Setting [11] is: Human immunodeficiency virus 1, ADA5 subtype B, TZM-bl, 48 h, read-out: EC50.

A value given as a limit tells only on which side of the number the result lay.

On to `N#Cc1ccc(N2C(=O)CSC2c2c(Cl)cccc2Cl)nc1` (stereo not drawn), for which the inhibition (as a rule, the percentage by which the read-out fell short of the control) in [1] turned out to be 42%. Also, the EC50 (commonly the concentration giving half of the maximal effect) in data set [2] was 7.13 µM; in [3], below 7.13 µM; in data set [6] it was 20.5 µM; in data set [7] (setting [11]), 4.62 µM. Moreover, the selectivity ratio is 8.4 in data set [4], 8.4 in [5], 2.92 in data set [9] and 13 in data set [10]. Further, the CC50 (commonly the concentration at which the toxic effect on the cells reaches its halfway point) at 48 h in data set [8] worked out at 60 µM.

For the compound `COc1cccc(OC)c1C1SCC(=O)N1c1cc(C)on1` (stereo not drawn), the inhibition in data set [1] was determined as 62.2%. Moreover, the EC50 is 18.4 µM in data set [2], 20.2 µM in [3], 11.3 µM in [6] and “Not Active” in data set [7] (tzm-bl). The selectivity ratio in [4] turned out to be 6.77; in [5], 6.18; in data set [9], 11. The CC50 at 48 h in data set [8] was 125 µM.

In the case of `N#Cc1ccc(NN2C(=O)CSC2c2c(F)cccc2Cl)cc1` (stereo not drawn), the inhibition in [1] was 26.3%. Further, the 50% effective concentration (EC50) in [2] was 49.6 µM; in data set [3] it was 35 µM; in data set [6], 33.5 µM; in data set [7] (setting [11]), 16.2 µM. Also, the selectivity ratio in data set [4] amounted to 1.54; in data set [5], 2.18; in data set [9], 2.27; in data set [10], 4.7. Also, in data set [8], the CC50 at 48 h came out at 76.5 µM.

In data set [1], `COc1cc(OC)nc(N2C(=O)CSC2c2c(Cl)cccc2[N+](=O)[O-])n1` (stereo not drawn) showed an inhibition of 79.4%. For the same compound, the EC50 in [2] amounted to 0.27 µM; in [3], 0.22 µM; in data set [6] it was 0.1 µM; in [7] (setting [11]), 0.22 µM. Besides, the selectivity ratio in [4] turned out to be 298; in [5], 367; in [9], 806; in data set [10], 366. This compound also displayed a CC50 at 48 h in data set [8] of 80.6 µM.

The compound `Cc1cc(N2C(=O)CSC2c2c(F)cccc2F)nc(C)c1Br` (stereo not drawn) gave an inhibition in data set [1] of 81.8%. For the same compound, the concentration for a half-maximal effect (EC50) worked out at 0.5 µM in [2], 0.77 µM in data set [3], 0.35 µM in [6] and 0.7 µM in data set [7] (setting [11]). The selectivity ratio was 134 in data set [4], 87.2 in data set [5], 192 in data set [9] and 95.9 in data set [10]. The midpoint of cytotoxicity in [8], the CC50 at 48 h, lay at 67.1 µM.

Take `Cc1ccnc2c1NC(=O)c1cccnc1N2C1CC1` [NEVIRAPINE]: the inhibition in data set [1] was 99.2%. The EC50 in data set [2], in [3], in data set [6] and in data set [7] (setting [11]) was 0.03 µM in each case. Besides, the selectivity ratio in data set [4], in data set [5], in data set [9] and in [10] was 2060 in each case. In data set [8], this compound had a CC50 at 48 h of 76.1 µM.

For `O=C1CSC(c2c(F)cccc2F)N1c1ncnc2[nH]cnc12` (stereo not drawn), the inhibition in data set [1] is 70.4%. The concentration for a half-maximal effect (EC50) in [2] amounted to 56.5 µM; in [3], 38.6 µM; in data set [6], 36.3 µM; in data set [7] (setting [11]) it was 27.8 µM. In addition, the selectivity ratio in [4] was 0.71; in data set [5], 1.05; in data set [9], 1.11; in [10], 1.45. Further, the CC50 at 48 h in data set [8] was determined as 40.5 µM.

In data set [1], `N#Cc1ccc(NN2C(=O)CSC2c2c(Cl)cccc2Cl)cc1` (stereo not drawn) displayed an inhibition of 22.2%. For the same compound, the EC50 in data set [2] is 36.9 µM; in [3], 25.7 µM; in [6] it was 30.3 µM; in data set [7] (setting [11]), 5.42 µM. The selectivity ratio in data set [4] is 1.76; in [5], 2.54; in data set [9], 2.14; in data set [10], 12. Further, half-maximal cytotoxicity in data set [8] (CC50 at 48 h) was put at 65.3 µM.

Compound `N#Cc1ccc(C2SCC(=O)N2c2ccc(C#N)cn2)cc1` (stereo not drawn) gave an inhibition in [1] of 30.4%. Besides, the EC50 in [2] was found to be 106 µM; in data set [3], 80.1 µM; in [6], 53.6 µM; in data set [7] (setting [11]), 74.2 µM. The selectivity ratio in [4] amounted to 1.2; in [5] it was 1.59; in data set [9], 2.38; in data set [10], 1.71. Besides, the CC50 at 48 h in [8] came out at 128 µM.

In turn, `COc1cccc(OC)c1C1SCC(=O)N1c1cc(C)c(Br)c(C)n1` (stereo not drawn) returned an inhibition in data set [1] of 85.5%. In addition, the EC50 in data set [2] is 2.36 µM; in [3], 2.48 µM; in data set [6], 2.22 µM; in data set [7] (setting [11]), 1.51 µM. Besides, the selectivity ratio was determined as 36.3 in data set [4], 34.6 in data set [5], 38.6 in [9] and 56.8 in [10]. The CC50 at 48 h in data set [8] came out at 85.8 µM.

In turn, `COc1cc(OC)nc(N2C(=O)CSC2c2c(Cl)cccc2Cl)n1` (stereo not drawn) gave an inhibition in [1] of 76.8%. For the same compound, the EC50 in [2] came out at 0.2 µM; in data set [3] it was 0.12 µM; in data set [6], 0.07 µM; in [7] (setting [11]), 0.1 µM. Besides, the selectivity ratio in data set [4] was 427; in [5], 662; in [9] it was 1220; in data set [10], 855. Besides, half-maximal cytotoxicity in data set [8] (CC50 at 48 h) was put at 85.4 µM.

In data set [1], `N#Cc1ccc(NN2C(=O)CSC2c2c(F)cccc2F)cc1` (stereo not drawn) had an inhibition of 34.5%. In addition, the EC50 in data set [2] amounted to 56.9 µM; in data set [3] it was 48.9 µM; in data set [6] it was 42.6 µM; in data set [7] (setting [11]), 26.6 µM. Besides, the selectivity ratio in data set [4] worked out at 0.74; in data set [5] it was 0.86; in data set [9], 1; in [10], 1.58. Further, the CC50 at 48 h in data set [8] is 42.2 µM.

With `N#Cc1ccc(C2SCC(=O)N2c2ccc(C#N)cc2)cc1` (stereo not drawn), the half-maximal effective concentration (EC50) in data set [2] amounted to 63.4 µM; in data set [3], 55.7 µM; in data set [6] it was 67.8 µM; in data set [7] (setting [11]), 61.2 µM. Moreover, the selectivity ratio in data set [4] came to 1.18; in [5], 1.34; in [9], 1.1; in [10], 1.22. In addition, the CC50 at 48 h in data set [8] stood at 75 µM.

In turn, `COc1cc(OC)nc(N2C(=O)CSC2c2c(F)cccc2Cl)n1` (stereo not drawn) showed an inhibition in data set [1] of 95.4%. Also, the EC50 in data set [2] turned out to be 0.24 µM; in data set [3], 0.32 µM; in data set [6], 0.18 µM; in [7] (setting [11]), 0.16 µM. The selectivity ratio came to 409 in [4], 307 in [5], 545 in data set [9] and 614 in [10]. Further, it took 98.2 µM to reach half-maximal cytotoxicity in [8] (CC50 at 48 h).

Compound `O=C1CSC(c2c(F)cccc2Cl)N1Nc1ccccn1` (stereo not drawn) displayed an inhibition in data set [1] of 97.5%. Also, the EC50 in data set [2] was 4.66 µM; in data set [3] it was 5.31 µM; in data set [6] it was 2.1 µM; in data set [7] (setting [11]) it was 3.79 µM. Also, the selectivity ratio is 32.7 in data set [4], 28.7 in data set [5], 72.7 in data set [9] and 40.2 in data set [10]. The compound also displayed a CC50 at 48 h in [8] of 153 µM.

In turn, `Cc1cc(C)nc(N2C(=O)CSC2c2c(Cl)cccc2[N+](=O)[O-])c1` (stereo not drawn) registered an inhibition in data set [1] of 91.5%. In addition, the EC50 in [2] turned out to be 0.08 µM; in data set [3] it was 0.08 µM; in data set [6], 0.02 µM; in data set [7] (setting [11]) it was 0.08 µM. Moreover, the selectivity ratio in [4] was determined as 1690; in data set [5] it was 1690; in [9], 6940; in data set [10], 1740. The compound also gave a CC50 at 48 h in [8] of 139 µM.
